Results taken from ChEMBL document CHEMBL4251648, “Synthesis and bioevaluation and doking study of 1H-pyrrolo[2,3-b]pyridine derivatives bearing aromatic hydrazone moiety as c-Met inhibitors” (Eur J Med Chem, 2018).
pIC50: −log10 of the molar value.

Experiments:
Format in all cases: functional, cell-based
A549 = assay: Antiproliferative activity against human A549 cells after 72 hrs by MTT assay; settings: for pIC50: Homo sapiens, A549, 72 h, read-out: IC50; for IC50: a549
Procedure, shortened: (§1)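 Cells grown in MEM with 10% FBS. About 4×10³ cells per well, pre-incubated 24 h at 37°C in 5% CO₂. Compound added at final concentrations, then 72 h. MTT added at 5 µg/mL final for 4 h at 37°C. Tested three times; IC50 taken as the average of […] determinations.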

MCF7 = assay: Antiproliferative activity against human MCF7 cells after 72 hrs by MTT assay; settings: for IC50: mcf7; for pIC50: Homo sapiens, MCF7, 72 h, read-out: IC50; procedure, shortened: as §1
PC-3 = assay: Antiproliferative activity against human PC3 cells after 72 hrs by MTT assay; settings: for IC50: pc-3; for pIC50: Homo sapiens, PC-3, 72 h, read-out: IC50; procedure, shortened: as §1
HepG2 = assay: Antiproliferative activity against human HepG2 cells after 72 hrs by MTT assay; settings: for pIC50: Homo sapiens, HepG2, 72 h, read-out: IC50; for IC50: hepg2
Procedure, shortened: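 Cells grown in MEM with 10% FBS. About 4×10³ cells per well, pre-incubated 24 h at 37°C in 5% CO₂. Compound added at final concentrations, then 72 h. MTT added at 5 µg/mL final for 4 h at 37°C. Formazan dissolved in DMSO and read at 492 nm against 630 nm reference. Tested three times; IC50 taken as the average of […] determinations.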

Structure (SMILES): O=C(N/N=C/c1ccc(O)cc1Br)Nc1ccc(Oc2ccnc3[nH]ccc23)cc1
- pIC50 (A549): 5.29
- IC50 (MCF7): Not Active
- IC50 (PC-3): Not Active

Structure (SMILES): CN1CCN(CCCn2cccc2/C=N/NC(=O)Nc2ccc(Oc3ccnc4[nH]ccc34)c(F)c2)CC1
- pIC50 (A549): 5.66
- pIC50 (HepG2): 5.56
- pIC50 (MCF7): 5.43
- pIC50 (PC-3): 5.66

Structure (SMILES): O=C(N/N=C/c1cccc(Br)c1)Nc1ccc(Oc2ccnc3[nH]ccc23)c(F)c1
- pIC50 (A549): 5.65
- pIC50 (HepG2): 6.18
- pIC50 (MCF7): 7.31
- pIC50 (PC-3): 5.40

Structure (SMILES): CC(C)(C)c1cc(/C=N/NC(=O)Nc2ccc(Oc3ccnc4[nH]ccc34)c(F)c2)cc(C(C)(C)C)c1O
- pIC50 (A549): 4.87
- pIC50 (HepG2): 5.14
- pIC50 (MCF7): 6.08
- pIC50 (PC-3): 4.98

Structure (SMILES): O=C(N/N=C/c1cccn1CCN1CCOCC1)Nc1ccc(Oc2ccnc3[nH]ccc23)cc1
- pIC50 (A549): 5.41
- pIC50 (HepG2): 5.00
- pIC50 (PC-3): 5.78

Structure (SMILES): O=C(N/N=C/c1cc(Br)c(O)c(Br)c1)Nc1ccc(Oc2ccnc3[nH]ccc23)c(F)c1
- pIC50 (A549): 4.79
- pIC50 (HepG2): 5.19
- IC50 (MCF7): Not Active
- IC50 (PC-3): Not Active

Structure (SMILES): O=C(N/N=C/c1cccn1CCCN1CCOCC1)Nc1ccc(Oc2ccnc3[nH]ccc23)cc1
- pIC50 (A549): 5.65
- pIC50 (HepG2): 5.77
- IC50 (MCF7): Not Active
- pIC50 (PC-3): 4.83

Structure (SMILES): O=C(N/N=C/c1ccc(O)c(Br)c1)Nc1ccc(Oc2ccnc3[nH]ccc23)c(F)c1
- pIC50 (A549): 5.03
- pIC50 (HepG2): 5.87
- pIC50 (MCF7): 5.08
- pIC50 (PC-3): 4.54

Structure (SMILES): CCN(CC)CCCn1cccc1/C=N/NC(=O)Nc1ccc(Oc2ccnc3[nH]ccc23)c(F)c1
- pIC50 (A549): 5.92
- pIC50 (HepG2): 5.67
- pIC50 (MCF7): 5.47
- pIC50 (PC-3): 5.53

Structure (SMILES): CCN(CC)CCn1cccc1/C=N/NC(=O)Nc1ccc(Oc2ccnc3[nH]ccc23)cc1
- pIC50 (A549): 5.45
- pIC50 (HepG2): 5.23
- pIC50 (PC-3): 5.86

Structure (SMILES): O=C(N/N=C/c1ccc(Br)cc1)Nc1ccc(Oc2ccnc3[nH]ccc23)cc1
- pIC50 (A549): 6.19
- pIC50 (HepG2): 6.00
- IC50 (MCF7): Not Active
- IC50 (PC-3): Not Active

Structure (SMILES): O=C(N/N=C/c1cccn1CCCN1CCCC1)Nc1ccc(Oc2ccnc3[nH]ccc23)c(F)c1
- pIC50 (A549): 5.70
- pIC50 (HepG2): 5.46
- pIC50 (MCF7): 5.34
- pIC50 (PC-3): 5.45

Structure (SMILES): COc1ccc(/C=N/NC(=O)Nc2ccc(Oc3ccnc4[nH]ccc34)cc2)cc1
- pIC50 (A549): 5.37
- pIC50 (HepG2): 5.01
- IC50 (MCF7): Not Active
- IC50 (PC-3): Not Active

Structure (SMILES): CN(C)CCn1cccc1/C=N/NC(=O)Nc1ccc(Oc2ccnc3[nH]ccc23)cc1
- IC50 (A549): Not Active
- IC50 (HepG2): Not Active
- pIC50 (PC-3): 5.41

Structure (SMILES): CN(C)CCCn1cccc1/C=N/NC(=O)Nc1ccc(Oc2ccnc3[nH]ccc23)cc1
- pIC50 (A549): 5.58
- pIC50 (HepG2): 5.38
- pIC50 (MCF7): 5.04
- pIC50 (PC-3): 5.29

Structure (SMILES): O=C(N/N=C/c1ccc(F)cc1)Nc1ccc(Oc2ccnc3[nH]ccc23)cc1
- pIC50 (A549): 5.84
- pIC50 (HepG2): 5.46
- pIC50 (MCF7): 5.43
- pIC50 (PC-3): 5.13

Structure (SMILES): O=C(N/N=C/c1ccc(F)cc1)Nc1ccc(Oc2ccnc3[nH]ccc23)c(F)c1
- pIC50 (A549): 6.17
- pIC50 (HepG2): 5.41
- pIC50 (MCF7): 6.10
- pIC50 (PC-3): 5.63

Structure (SMILES): O=C(N/N=C/c1cccc(Cl)c1Cl)Nc1ccc(Oc2ccnc3[nH]ccc23)cc1
- IC50 (A549): Not Active
- IC50 (HepG2): Not Active
- IC50 (MCF7): Not Active
- IC50 (PC-3): Not Active

Structure (SMILES): COc1ccc(/C=N/NC(=O)Nc2ccc(Oc3ccnc4[nH]ccc34)c(F)c2)cc1
- pIC50 (A549): 5.40
- pIC50 (HepG2): 5.75
- pIC50 (MCF7): 5.24
- pIC50 (PC-3): 5.17

Structure (SMILES): CN(C)CCn1cccc1/C=N/NC(=O)Nc1ccc(Oc2ccnc3[nH]ccc23)c(F)c1
- IC50 (A549): Not Active
- pIC50 (HepG2): 5.05
- pIC50 (PC-3): 5.80

Structure (SMILES): CN1CCN(CCCn2cccc2/C=N/NC(=O)Nc2ccc(Oc3ccnc4[nH]ccc34)cc2)CC1
- pIC50 (A549): 5.79
- pIC50 (HepG2): 5.56
- pIC50 (MCF7): 5.37
- pIC50 (PC-3): 5.43

Structure (SMILES): O=C(N/N=C/c1ccccc1)Nc1ccc(Oc2ccnc3[nH]ccc23)cc1
- pIC50 (A549): 4.76
- pIC50 (HepG2): 6.12
- pIC50 (MCF7): 5.82
- pIC50 (PC-3): 4.99

Structure (SMILES): COc1ccc(/C=N/NC(=O)Nc2ccc(Oc3ccnc4[nH]ccc34)c(F)c2)c(OC)c1OC
- pIC50 (A549): 5.84
- pIC50 (HepG2): 5.52
- pIC50 (MCF7): 6.87
- pIC50 (PC-3): 5.05

Structure (SMILES): O=C(N/N=C/c1ccc(O)cc1)Nc1ccc(Oc2ccnc3[nH]ccc23)c(F)c1
- pIC50 (A549): 5.42
- pIC50 (HepG2): 5.71
- IC50 (MCF7): Not Active
- pIC50 (PC-3): 5.56

Structure (SMILES): O=C(N/N=C/c1ccc(F)cc1Cl)Nc1ccc(Oc2ccnc3[nH]ccc23)c(F)c1
- pIC50 (A549): 8.00
- pIC50 (HepG2): 5.95
- pIC50 (MCF7): 5.12
- pIC50 (PC-3): 8.52

Structure (SMILES): O=C(N/N=C/c1ccc(Cl)c(Cl)c1)Nc1ccc(Oc2ccnc3[nH]ccc23)c(F)c1
- pIC50 (A549): 5.58
- pIC50 (HepG2): 5.43
- pIC50 (MCF7): 6.00
- pIC50 (PC-3): 4.85

Structure (SMILES): O=C(N/N=C/c1cccc([N+](=O)[O-])c1)Nc1ccc(Oc2ccnc3[nH]ccc23)c(F)c1
- pIC50 (A549): 5.44
- pIC50 (HepG2): 5.29
- IC50 (MCF7): Not Active
- pIC50 (PC-3): 5.29

Structure (SMILES): O=C(N/N=C/c1ccc(O)cc1)Nc1ccc(Oc2ccnc3[nH]ccc23)cc1
- pIC50 (A549): 5.72
- pIC50 (HepG2): 4.49
- pIC50 (MCF7): 5.24
- pIC50 (PC-3): 5.31

Structure (SMILES): COc1cc(/C=N/NC(=O)Nc2ccc(Oc3ccnc4[nH]ccc34)c(F)c2)cc(OC)c1OC
- pIC50 (A549): 4.47
- IC50 (HepG2): Not Active
- pIC50 (MCF7): 4.66
- IC50 (PC-3): Not Active

Structure (SMILES): N#Cc1ccc(/C=N/NC(=O)Nc2ccc(Oc3ccnc4[nH]ccc34)c(F)c2)cc1
- pIC50 (A549): 5.87
- pIC50 (HepG2): 6.07
- IC50 (MCF7): Not Active
- pIC50 (PC-3): 5.04

Structure (SMILES): O=C(N/N=C/c1cccc(Cl)c1Cl)Nc1ccc(Oc2ccnc3[nH]ccc23)c(F)c1
- IC50 (A549): Not Active
- IC50 (HepG2): Not Active
- IC50 (MCF7): Not Active
- IC50 (PC-3): Not Active

Structure (SMILES): O=C(N/N=C/c1cccn1CCN1CCOCC1)Nc1ccc(Oc2ccnc3[nH]ccc23)c(F)c1
- pIC50 (A549): 5.47
- pIC50 (HepG2): 4.92
- pIC50 (PC-3): 5.61

Structure (SMILES): O=C(N/N=C/c1ccc([N+](=O)[O-])cc1)Nc1ccc(Oc2ccnc3[nH]ccc23)cc1
- pIC50 (A549): 5.68
- pIC50 (HepG2): 5.34
- pIC50 (MCF7): 4.81
- pIC50 (PC-3): 4.55

Structure (SMILES): O=C(N/N=C/c1ccc([N+](=O)[O-])cc1)Nc1ccc(Oc2ccnc3[nH]ccc23)c(F)c1
- pIC50 (A549): 7.70
- pIC50 (HepG2): 5.52
- pIC50 (MCF7): 5.40
- pIC50 (PC-3): 6.82

Structure (SMILES): O=C(N/N=C/c1cccn1CCCN1CCCCC1)Nc1ccc(Oc2ccnc3[nH]ccc23)cc1
- pIC50 (A549): 5.81
- pIC50 (HepG2): 5.43
- pIC50 (MCF7): 5.33
- pIC50 (PC-3): 5.45

Structure (SMILES): O=C(N/N=C/c1cccn1CCCN1CCCCC1)Nc1ccc(Oc2ccnc3[nH]ccc23)c(F)c1
- pIC50 (A549): 5.55
- pIC50 (HepG2): 5.55
- pIC50 (MCF7): 5.32
- pIC50 (PC-3): 5.55

Structure (SMILES): O=C(N/N=C/c1ccccc1)Nc1ccc(Oc2ccnc3[nH]ccc23)c(F)c1
- pIC50 (A549): 5.60
- pIC50 (HepG2): 6.19
- pIC50 (MCF7): 5.62
- pIC50 (PC-3): 5.10

Structure (SMILES): COc1ccc(/C=N/NC(=O)Nc2ccc(Oc3ccnc4[nH]ccc34)cc2)c(OC)c1OC
- pIC50 (A549): 5.48
- pIC50 (HepG2): 5.53
- IC50 (MCF7): Not Active
- pIC50 (PC-3): 4.56

Structure (SMILES): O=C(N/N=C/c1ccc(O)cc1O)Nc1ccc(Oc2ccnc3[nH]ccc23)c(F)c1
- pIC50 (A549): 5.23
- pIC50 (HepG2): 5.34
- pIC50 (MCF7): 4.32
- pIC50 (PC-3): 4.89
